Data on eleven compounds can be found in ChEMBL document CHEMBL3797125, “Discovery of GluN2A-Selective NMDA Receptor Positive Allosteric Modulators (PAMs): Tuning Deactivation Kinetics via Structure-Based Design” (J Med Chem, 2016).

The target of data set [1] is T1, Glutamate NMDA receptor; GRIN1/GRIN2A (Homo sapiens, UniProt Q05586+Q12879). Kind of data set: Positive allosteric modulation of GluN1/GluN2A NMDAR (unknown origin) expressed in Dox-inducible cells measured every 5 mins by BD calcium indicator dye based-fluorescence analysis in presence of glutamate/glycine. It counts as cell-based. In a few lines:
(§1)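 GluN2A-containing NMDAR cell line, harvested, seeded, doxycycline 2 µg/mL overnight with 500 µM ketamine for protection, then washed and loaded with calcium dye for 50 min. Compound added at 2x concentration in 2x EC30 Glu (EC30 set daily from Glu dose-response); saturating Gly throughout; fluorescence recorded over 5 min.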

The target in data set [2] is T2, Glutamate receptor 2 (Homo sapiens, UniProt P42262). Kind of data set: Positive allosteric modulation of human GluA2 AMPAR flip isomer expressed in Dox-inducible cells at 125 uM measured every 5 mins by BD calcium indicator dye based-fluorescence analysis in presence of glutamate. It counts as cell-based.
The target of data set [3] is T1, Glutamate NMDA receptor; GRIN1/GRIN2A. Kind of data set: Positive allosteric modulation of GluN1/GluN2A NMDAR (unknown origin) expressed in Dox-inducible cells at 125 uM measured every 5 mins by BD calcium indicator dye based-fluorescence analysis in presence of glutamate/glycine. The data set is classed as cell-based. In a few lines: as §1
The test system of the next data set is human MDR1 (P-gp). Kind of data set: Efflux ratio of permeability from basolateral to apical over apical to basolateral side in MDCK cells expressing human MDR1. It counts as ADME, cell-based, Canis lupus familiaris. The following applies: dog.
Data set [4] deals with T2, Glutamate receptor 2. Kind of data set: Positive allosteric modulation of human GluA2 AMPAR flip isomer expressed in Dox-inducible cells measured every 5 mins by BD calcium indicator dye based-fluorescence analysis in presence of glutamate. The data set is classed as cell-based.
Data set [5] addresses T2, Glutamate receptor 2. Kind of data set: Positive allosteric modulation of human GluA2 AMPAR flop isomer expressed in Dox-inducible cells at 125 uM measured every 5 mins by BD calcium indicator dye based-fluorescence analysis in presence of glutamate. The data set is classed as cell-based.
For data set [6], the target named is T2, Glutamate receptor 2. Kind of data set: Positive allosteric modulation of human GluA2 AMPAR flop isomer expressed in Dox-inducible cells measured every 5 mins by BD calcium indicator dye based-fluorescence analysis in presence of glutamate. The data set is classed as cell-based.

T2 sequence (P42262 whole entry): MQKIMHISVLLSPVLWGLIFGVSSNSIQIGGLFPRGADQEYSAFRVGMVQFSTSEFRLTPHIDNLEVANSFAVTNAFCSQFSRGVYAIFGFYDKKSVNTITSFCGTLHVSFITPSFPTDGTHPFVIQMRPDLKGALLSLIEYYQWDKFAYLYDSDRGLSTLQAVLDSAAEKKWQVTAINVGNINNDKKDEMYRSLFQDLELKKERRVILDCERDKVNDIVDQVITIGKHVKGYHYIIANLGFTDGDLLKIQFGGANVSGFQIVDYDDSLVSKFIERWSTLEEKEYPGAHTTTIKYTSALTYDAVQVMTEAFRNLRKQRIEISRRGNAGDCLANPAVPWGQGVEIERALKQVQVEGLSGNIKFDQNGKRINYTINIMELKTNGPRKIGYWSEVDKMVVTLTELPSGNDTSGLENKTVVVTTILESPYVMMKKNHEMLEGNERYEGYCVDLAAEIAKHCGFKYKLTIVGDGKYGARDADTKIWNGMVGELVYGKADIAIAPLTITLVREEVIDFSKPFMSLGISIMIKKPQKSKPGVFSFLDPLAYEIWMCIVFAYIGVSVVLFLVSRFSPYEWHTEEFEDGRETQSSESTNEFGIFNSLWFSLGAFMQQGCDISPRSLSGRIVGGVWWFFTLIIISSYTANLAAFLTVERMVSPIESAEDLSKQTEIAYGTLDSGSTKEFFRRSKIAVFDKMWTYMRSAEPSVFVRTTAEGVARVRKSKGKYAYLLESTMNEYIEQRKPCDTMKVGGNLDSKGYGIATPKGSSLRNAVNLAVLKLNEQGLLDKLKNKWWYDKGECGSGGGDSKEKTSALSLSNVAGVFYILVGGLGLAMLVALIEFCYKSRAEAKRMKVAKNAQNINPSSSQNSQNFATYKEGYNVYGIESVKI

As to `Cc1sc2nc(Cn3nc(C(F)(F)F)cc3Cl)cc(=O)n2c1[C@@H]1C[C@H]1CO`, the half-maximal effective concentration (EC50) (as a rule, the concentration giving half of the maximal effect) in data set [1] is 17.7 nM; at Glutamate receptor 2 [4], 150 nM; on Glutamate receptor 2 [6] it was 48 nM. In addition, the %max at Glutamate receptor 2 [2] stood at 85%; in data set [3], 147%; at Glutamate receptor 2 [5] it was 52%. Moreover, in the data set on human MDR1 (P-gp), the efflux ratio (as a rule, a quotient of directional permeabilities that is used to spot active efflux) is 1.3.
Regarding `CCN(Cc1cc(=O)n2c(CCO)c(C)sc2n1)c1ccc(F)cc1`, the EC50 in data set [1] was 159 nM; on Glutamate receptor 2 [4], 10500 nM; at Glutamate receptor 2 [6] it was 572 nM. Further, the %max stood at 72% at Glutamate receptor 2 [2], 168% in data set [3] and 75% at Glutamate receptor 2 [5]. Also, the efflux ratio in the data set on human MDR1 (P-gp) worked out at 0.9.
For the compound `CCN(Cc1cc(=O)n2c(C(C)(C)O)c(C)sc2n1)c1ccc(F)cc1`, the results for the half-maximal effective concentration (EC50) (in data set [1]; on Glutamate receptor 2 [4]; on Glutamate receptor 2 [6]) were 63 nM, 12400 nM and 2400 nM, respectively. Also, the results for the %max (at Glutamate receptor 2 [2]; in data set [3]; at Glutamate receptor 2 [5]) were 65%, 157% and 5%, respectively. The efflux ratio in the data set with human MDR1 (P-gp) worked out at 1.
Take `Cc1sc2nc(Cc3cccc(C(F)(F)F)c3F)cc(=O)n2c1C1CC1CO` (racemic): the EC50 in data set [1] turned out to be 454 nM; at Glutamate receptor 2 [4], 1700 nM; on Glutamate receptor 2 [6] it was 359 nM. Moreover, the %max is 57% at Glutamate receptor 2 [2], 117% in data set [3] and 27% at Glutamate receptor 2 [5]. Further, in the data set with human MDR1 (P-gp), the efflux ratio worked out at 0.51.
`O=c1cc(Cn2nc(C(F)(F)F)cc2Cl)nc2sc(C(F)(F)F)c([C@@H]3C[C@H]3CO)n12`: the EC50 in data set [1] amounted to 73 nM; at Glutamate receptor 2 [4], 36100 nM; on Glutamate receptor 2 [6], 2500 nM. The %max came to 66% at Glutamate receptor 2 [2], 144% in data set [3] and 41% at Glutamate receptor 2 [5]. For the same compound, in the data set on human MDR1 (P-gp), the efflux ratio turned out to be 1.
In the case of `CCN(Cc1cc(=O)n2c(CO)c(C)sc2n1)c1ccc(F)cc1`, the half-maximal effective concentration (EC50) in data set [1] stood at 649 nM; at Glutamate receptor 2 [4] it was 66300 nM; at Glutamate receptor 2 [6] it was 1900 nM. The %max was determined as 39% on Glutamate receptor 2 [2], 153% in data set [3] and 83% at Glutamate receptor 2 [5]. In addition, the efflux ratio with human MDR1 (P-gp) is 1.1.
With `CCN(Cc1cc(=O)n2c([C@@H]3C[C@H]3CO)c(C)sc2n1)c1ccc(F)cc1`, the EC50 turned out to be 24.4 nM in data set [1], 870 nM on Glutamate receptor 2 [4] and 204 nM at Glutamate receptor 2 [6]. Moreover, the %max on Glutamate receptor 2 [2] is 84%; in data set [3] it was 184%; on Glutamate receptor 2 [5], 64%. In addition, the efflux ratio in the data set on human MDR1 (P-gp) came out at 1.2.
As for `CCNC(=O)c1c(C)sc2nc(Cc3cccc(C#N)c3)cc(=O)n12`, the EC50 was found to be 62200 nM in data set [1], 32900 nM at Glutamate receptor 2 [4] and 53700 nM on Glutamate receptor 2 [6]. The %max came to 10% at Glutamate receptor 2 [2], 71% in data set [3] and 8% at Glutamate receptor 2 [5]. In addition, the efflux ratio in the data set on human MDR1 (P-gp) came out at 25.
Take `Cc1sc2nc(COc3ccc(F)cc3)cc(=O)n2c1[C@@H]1C[C@H]1CO`: the EC50 in data set [1] stood at 382 nM; at Glutamate receptor 2 [4], 5400 nM; at Glutamate receptor 2 [6], 2300 nM. Moreover, the %max at Glutamate receptor 2 [2] turned out to be 7%; in data set [3] it was 122%; on Glutamate receptor 2 [5], 6%. Besides, in the data set with human MDR1 (P-gp), the efflux ratio came to 0.8.
In the case of `CCN(Cc1cc(=O)n2c(N3CCOCC3)c(C)sc2n1)c1ccc(F)cc1`, the concentration giving a half-maximal response (EC50) in data set [1] was 2200 nM; on Glutamate receptor 2 [4] it was 75800 nM; at Glutamate receptor 2 [6] it was 60200 nM. Also, the %max on Glutamate receptor 2 [2] was determined as 11%; in data set [3], 69%; on Glutamate receptor 2 [5] it was 8%. Besides, the efflux ratio in the data set on human MDR1 (P-gp) was found to be 0.9.
In the case of `CCN(Cc1cc(=O)n2c(C#N)c(C)sc2n1)c1ccc(F)cc1`, the concentration giving a half-maximal response (EC50) in data set [1] came to 129 nM; at Glutamate receptor 2 [4] it was 66600 nM; at Glutamate receptor 2 [6] it was 10700 nM. Besides, the %max on Glutamate receptor 2 [2] came out at 13%; in data set [3] it was 181%; at Glutamate receptor 2 [5], 60%. Besides, the efflux ratio in the data set on human MDR1 (P-gp) amounted to 0.9.
